Source: paper PMC9099060 (Dose-Response, 2022)

What was measured:
Type in all cases: biochemical
α-glucosidase = α-glucosidase (Saccharomyces cerevisiae, UniProt P07265); experiment: In vitro inhibitory activity against α-glucosidase
DPP-IV [1] = target: T1, DPP-IV (Homo sapiens, UniProt P27487); experiment: Inhibitory kinetics study
Method in brief: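 Test compound was tested separately at 0.25 and 0.5 mg/mL, each against Gly-Pro-AMC at various concentrations (0–60 μM). Inhibition pattern was assigned from Lineweaver-Burk plots. Ki was obtained from a double-reciprocal plot of initial […] against substrate. Values are mean ± SD, n = 6.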

human α-amylase (HPA) = target: T2, human α-amylase (HPA) (Homo sapiens, UniProt P04746); experiment: In vitro inhibitory activity against α-amylase; details: α-amylase IC50 (μM)±SD, starch substrate; mean ± SD, n = 6
T2 sequence (P04746 16-511): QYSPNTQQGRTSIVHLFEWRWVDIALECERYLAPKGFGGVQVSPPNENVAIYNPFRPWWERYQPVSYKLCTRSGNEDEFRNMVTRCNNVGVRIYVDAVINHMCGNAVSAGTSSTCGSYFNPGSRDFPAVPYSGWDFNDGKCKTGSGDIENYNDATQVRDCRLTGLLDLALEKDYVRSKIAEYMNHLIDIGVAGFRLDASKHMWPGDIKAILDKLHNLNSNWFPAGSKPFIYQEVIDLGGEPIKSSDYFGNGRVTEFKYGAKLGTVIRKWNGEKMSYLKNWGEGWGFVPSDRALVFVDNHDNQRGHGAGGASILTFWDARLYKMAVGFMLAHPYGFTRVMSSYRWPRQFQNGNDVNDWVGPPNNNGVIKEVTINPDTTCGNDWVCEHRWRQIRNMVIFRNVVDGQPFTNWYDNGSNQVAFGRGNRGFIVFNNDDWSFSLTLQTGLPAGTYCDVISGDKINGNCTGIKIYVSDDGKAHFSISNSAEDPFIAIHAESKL

DPP-IV [2] = target: T1, DPP-IV; experiment: In vitro inhibitory activity against DPP-IV

T1 sequence (P27487 whole entry): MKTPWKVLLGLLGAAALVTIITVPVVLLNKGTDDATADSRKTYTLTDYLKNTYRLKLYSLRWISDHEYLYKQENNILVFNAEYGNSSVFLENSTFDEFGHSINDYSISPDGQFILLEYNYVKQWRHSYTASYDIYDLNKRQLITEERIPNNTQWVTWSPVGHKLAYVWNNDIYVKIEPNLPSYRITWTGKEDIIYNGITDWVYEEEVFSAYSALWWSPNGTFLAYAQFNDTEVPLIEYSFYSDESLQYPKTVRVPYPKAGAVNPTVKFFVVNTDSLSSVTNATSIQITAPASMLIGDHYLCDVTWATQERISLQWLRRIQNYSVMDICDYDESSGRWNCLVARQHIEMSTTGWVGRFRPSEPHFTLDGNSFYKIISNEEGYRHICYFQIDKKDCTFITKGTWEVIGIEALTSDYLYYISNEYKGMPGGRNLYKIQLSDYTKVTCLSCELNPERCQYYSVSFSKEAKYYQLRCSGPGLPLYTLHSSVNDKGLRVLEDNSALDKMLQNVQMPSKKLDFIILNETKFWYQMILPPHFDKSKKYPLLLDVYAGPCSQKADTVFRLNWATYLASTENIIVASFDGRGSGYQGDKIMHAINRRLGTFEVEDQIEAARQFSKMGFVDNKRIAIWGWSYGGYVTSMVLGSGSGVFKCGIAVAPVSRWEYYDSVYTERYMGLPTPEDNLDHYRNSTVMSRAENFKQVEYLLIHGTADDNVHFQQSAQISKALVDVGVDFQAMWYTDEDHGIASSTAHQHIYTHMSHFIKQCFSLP
Sequence of α-glucosidase (P07265 whole entry): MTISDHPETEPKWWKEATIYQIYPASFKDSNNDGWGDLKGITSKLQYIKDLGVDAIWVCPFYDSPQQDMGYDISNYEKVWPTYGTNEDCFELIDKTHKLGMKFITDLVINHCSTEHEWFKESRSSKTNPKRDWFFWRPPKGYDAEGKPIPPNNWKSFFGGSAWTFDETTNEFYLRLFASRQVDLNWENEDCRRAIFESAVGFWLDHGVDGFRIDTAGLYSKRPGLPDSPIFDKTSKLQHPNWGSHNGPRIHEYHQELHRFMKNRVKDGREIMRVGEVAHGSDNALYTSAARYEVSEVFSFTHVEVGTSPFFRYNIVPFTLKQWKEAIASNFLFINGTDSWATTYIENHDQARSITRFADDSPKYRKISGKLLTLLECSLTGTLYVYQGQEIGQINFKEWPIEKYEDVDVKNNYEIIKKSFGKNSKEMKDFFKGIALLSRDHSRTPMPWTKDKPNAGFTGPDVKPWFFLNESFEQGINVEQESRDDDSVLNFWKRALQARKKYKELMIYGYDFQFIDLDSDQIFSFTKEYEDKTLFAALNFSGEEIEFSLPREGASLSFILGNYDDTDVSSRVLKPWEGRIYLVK

IC50 (α-glucosidase) [µM] | Ki (DPP-IV [1]) [µM] | IC50 (human α-amylase (HPA)) [µM] | IC50 (DPP-IV [2]) [µM] | Compound
45.9 ± 3.78 | 12.3 | 31.3 ± 0.556 | 6.691 ± 0.004 | O=C1c2c(O)cc(O)cc2OC(c2ccc(O)c(O)c2)C1O (stereo not shown) [Taxifolin]
47.9 ± 5.21 | 15 | – | 5.638 ± 0.0016 | Oc1ccc(/C=C/c2cc(O)cc(O)c2)cc1 [Resveratrol]
